# TRPC4 PAM: TRPC4 (mouse) allosteric potentiation. B-score at 10 µM. HEK293 TRPC4beta/mu-opioid, DAMGO EC20, Fluo-4 Ca2+ flux; hits give high values. 310,000 tested, 0.42% active. Q9QUQ5;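 active = B-score of calcium response area above 5 SD of library B-scores, with initial fluorescence ratio within 5 SD of library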;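 note: B-score of integrated fluorescence ratio over time as area under calcium response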
# TRPC6 inh: mouse TRPC6 channel inhibition; Q61143; HEK293-TRPC6, membrane potential dye, ACh-evoked depolarization; hits give low values; B-score at 10 µM; 310,000 tested, 1.1% active; AID 2553;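 active = B-score under library mean minus 3 SD, initial fluorescence not abnormally high, positive integrated signal ratio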;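 note: B-score derived from integrated fluorescence ratio over the kinetic read; more negative B-score means stronger inhibition of depolarization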
# Target sequence (Q61143 whole entry, looked up): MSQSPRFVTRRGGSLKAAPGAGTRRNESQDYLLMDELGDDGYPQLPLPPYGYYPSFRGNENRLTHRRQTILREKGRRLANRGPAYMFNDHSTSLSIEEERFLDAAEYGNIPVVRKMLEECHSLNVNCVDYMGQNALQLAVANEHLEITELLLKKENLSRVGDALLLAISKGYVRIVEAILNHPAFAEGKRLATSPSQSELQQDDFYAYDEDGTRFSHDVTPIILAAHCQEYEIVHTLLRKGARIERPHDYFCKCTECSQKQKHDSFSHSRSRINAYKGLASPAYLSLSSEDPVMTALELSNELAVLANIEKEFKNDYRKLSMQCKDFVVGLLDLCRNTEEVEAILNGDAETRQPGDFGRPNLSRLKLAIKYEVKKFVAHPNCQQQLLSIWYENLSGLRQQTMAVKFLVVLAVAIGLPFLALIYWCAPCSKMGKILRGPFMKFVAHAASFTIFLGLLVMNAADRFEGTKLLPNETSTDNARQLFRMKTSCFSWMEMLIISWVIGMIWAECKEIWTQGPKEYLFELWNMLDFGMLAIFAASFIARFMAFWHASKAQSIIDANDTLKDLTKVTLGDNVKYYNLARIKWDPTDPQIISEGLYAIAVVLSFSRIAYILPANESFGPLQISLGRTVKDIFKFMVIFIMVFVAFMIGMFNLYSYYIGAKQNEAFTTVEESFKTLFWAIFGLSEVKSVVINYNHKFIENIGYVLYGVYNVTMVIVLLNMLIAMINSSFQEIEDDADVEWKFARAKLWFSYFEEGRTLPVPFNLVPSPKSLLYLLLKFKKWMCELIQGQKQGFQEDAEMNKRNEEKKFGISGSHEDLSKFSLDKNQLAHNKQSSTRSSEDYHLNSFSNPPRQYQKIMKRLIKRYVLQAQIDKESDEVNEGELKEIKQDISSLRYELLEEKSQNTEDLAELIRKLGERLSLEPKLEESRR
# TRPC4 act: activators of mouse TRPC4 channel; HEK293 TRPC4beta/mu-opioid, Fluo4 calcium fluorescence; hits give high values; B-score at 10 µM; 310,000 tested, 0.49% active;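 active = B-score above 5 SD of library B-scores, and initial fluorescence ratio not above library mean plus 5 SD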;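 note: positive B-score marks a calcium rise read as TRPC4 activation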
#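 System – HEK293 cells stably co-expressing mouse TRPC4beta and mu-opioid receptor · Signal – Fluo4 calcium-sensitive dye fluorescence, kinetic, 1 Hz baseline · Benchmarks – buffer (low) and maximal DAMGO (high) · Read-out – B score of integrated fluorescence ratio per well · Incubation – dye loading 45 min room temperature, 110 s kinetic read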
# TRPC6 act: activates the mouse TRPC6 cation channel; 310,000 tested, 0.13% active; B-score at 10 µM; AID 2550; HEK293-TRPC6 membrane potential dye fluorescence; hits give high values; Q61143;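 active = B-score of the integrated fluorescence ratio above library mean plus 3 SD, and starting fluorescence ratio within library mean plus 5 SD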;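 note: higher score means more depolarization so channel activation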
# TRPC4 inh: blocks the mouse TRPC4 cation channel; Q9QUQ5; HEK293 TRPC4beta/mu-opioid, DAMGO-evoked Fluo4 calcium flux; hits give low values; B-score at 10 µM; 300,000 tested, 0.39% active; AID 2247;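 active = B-score over 3 SD under the library average, no early fluorescence shift, positive overall ratio signal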
#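 Assay system: TRPC4beta/mu-opioid receptor HEK293 cell line; compound dosing: single concentration per test compound; detection: Fluo4 Ca2+ flux fluorescence; evaluation: per-well B score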
# TRPC4 spec 2: second check of whether TRPC6 inhibitors also affect mouse TRPC4; 920 tested, 42% active; inhibition, % at 10 µM; shares compounds with TRPC6 inh; AID 2776; HEK293 TRPC4/MOR, membrane potential dye fluorescence; channel activated by saturating DAMGO dose;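 active = compounds whose fluorescence signal differed from control wells by over 3 SD, either direction, in both duplicate plates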
# TRPC4 spec: selectivity of TRPC6 inhibitors: effect on mouse TRPC4; shares compounds with TRPC6 inh; AID 2777; 920 tested, 61% active; HEK293 TRPC4/mu-opioid, membrane potential fluorescence; activity change, negative = inhibition, % at 10 µM;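 active = rise or fall in signal beyond 3 SD of buffer-only wells in both replicate plates, either sign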;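 note: integrated kinetic ratio of fluorescence range over baseline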
# HEK293 MPD ctr 2-1: parental HEK293 nonspecific activity of TRPC6 inhibitors, second screen | shares compounds with TRPC6 inh | parental HEK293 membrane potential dye fluorescence; maximal acetylcholine challenge after compound addition | signal change vs control, % at 10 µM | 920 tested, 31% active;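 active = membrane potential signal moving either way by over 3 SD of the maximum-effect control, in both duplicate plates, meaning non-specific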
# HEK293 MPD ctr-1: checks TRPC6 inhibitor effects in parental HEK293 cells; 920 tested, 60% active; membrane potential signal change, % at 10 µM; parental HEK293 membrane potential dye fluorescence; shares compounds with TRPC6 inh;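 active = membrane potential signal shifting up or down by more than 3 SD of buffer-only wells, on both duplicate plates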
# HEK293 MPD ctr-2: counter-screen for TRPC6 modulators: effect in parental HEK293 cells; 2,400 tested, 51% active; shares compounds with TRPC6 inh; membrane potential dye fluorescence; membrane potential signal change, % at 10 µM;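 active = membrane potential signal moves up or down beyond 5 SD from buffer-only wells, on both duplicate plates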
# HEK293 MPD ctr 2-2: parental HEK293 nonspecific activity of TRPC6 modulators, second screen | shares compounds with TRPC6 inh | membrane potential dye fluorescence; after compound, maximal acetylcholine stimulation | inhibition, % at 10 µM | 2,400 tested, 14% active | AID 488926;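 active = membrane potential signal drops by more than 5 SD from the mean control signal, in both duplicate plates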;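 note: plate controls were acetylcholine ECmax control wells for no effect and buffer only wells for full effect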
# TRPC4/MOR mod: tests whether TRPC6 modulators also affect mouse TRPC4; HEK293 TRPC4/mu-opioid, membrane potential fluorescence; 2,400 tested, 69% active; shares compounds with TRPC6 inh; percent change from control (negative = decrease, positive = increase), % at 10 µM; AID 488927;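 active = membrane potential signal moved up or down beyond 5 SD of buffer control wells, in both duplicate plates, actives on both sides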;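 note: plate controls were assay buffer wells for no effect and DAMGO maximal-effect wells for full effect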
# TRPC4/MOR inh 2: second selectivity test of TRPC6 modulators against mouse TRPC4; shares compounds with TRPC6 inh; HEK293 TRPC4/mu-opioid, membrane potential dye fluorescence; stimulated with maximal-effect DAMGO; inhibition, % at 10 µM; 2,400 tested, 55% active; AID 488928;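 active = drop in membrane potential signal beyond 5 SD of the control wells in both duplicate plates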;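 note: TRPC4 counter screen for TRPC6 hits run under conditions tuned for TRPC6 not TRPC4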
# TRPC6 inh conf: mouse TRPC6 inhibitor confirmation; shares compounds with TRPC6 inh; inhibition, % at 10 µM; HEK293-TRPC6, membrane potential dye, ACh-evoked depolarization; 3,300 tested, 43% active;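 active = fluorescence ratio falls more than 5 SD below the full-stimulation control mean, in both duplicate runs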;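 note: integrated fluorescence ratio of peak minus minimum over baseline after agonist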
# TRPC6 act confirm: confirmation of mouse TRPC6 activators; shares compounds with TRPC6 inh; 2,800 tested, 11% active; HEK293-TRPC6 membrane potential dye fluorescence, FDSS; activation, % at 10 µM;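 active = ratio signal rise beyond 5 SD above unstimulated control wells' mean, seen in both duplicate runs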;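 note: plate controls were buffer EC0 wells for no effect and acetylcholine ECmax response for full effect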
# * hit, by the source's call; i = inactive; x = not tested or not shown. An excerpt weighted towards active compounds, which were near 2.3% of everything screened.
SMILES,TRPC4 PAM,TRPC6 inh,TRPC4 act,TRPC6 act,TRPC4 inh,HEK293 MPD ctr-2,HEK293 MPD ctr 2-2,TRPC4/MOR mod,TRPC4/MOR inh 2,TRPC6 inh conf,TRPC6 act confirm,others
O=C(CCC(=O)NNc1nc2ccccc2c2nc(-c3ccccc3)nn12)NCCCN1CCOCC1,i,i,i,i,i,x,x,x,x,x,x,
CCC(C)c1ccccc1OCCCNC1CCCC1 (centres undefined),i,-5*,i,i,i,232%*,i,58%*,58%*,44%*,x,
CCOc1ccc(NS(=O)(=O)c2ccc(C(=O)N3CCC3)cc2)cc1,i,i,i,i,i,x,x,x,x,x,x,
CN1CCN(CC(O)(c2ccc(Cl)cc2)c2ccc(Cl)cc2)CC1,i,-7.3*,i,i,i,x,x,x,x,i,i,TRPC4 spec 2=i;TRPC4 spec=4.3%*;HEK293 MPD ctr 2-1=i;HEK293 MPD ctr-1=1.8%*
CCc1ccc(CNC(=O)C2CC(=O)N(C3CCCC3)C2)cc1 (centres undefined),i,i,i,i,i,x,x,x,x,x,x,
CCN(CC)C(=O)N1c2ccccc2CC(N(CC)CC)c2ccccc21 (centres undefined),i,-5.2*,i,i,i,220%*,i,39%*,i,i,x,
OCCCNc1c2ccccc2nc2ccccc12,i,-6.1*,i,i,-6*,-231%*,i,-36%*,46%*,37%*,i,
c1ccc(-c2cn(-c3ccccc3)c3ncnc(N4CCCCC4)c23)cc1,i,i,i,i,i,x,x,x,x,x,x,
CCOC(=O)SC1=N/C(=C\c2ccc(N(C)C)cc2)C(=O)S1,i,-6*,i,12*,i,i,i,12%*,i,i,i,
COc1ccc(OC)c(-c2nc(C(=O)NCCCN3CCOCC3)cc3c2[nH]c2ccccc23)c1,i,-6*,i,i,i,i,i,i,48%*,i,i,
CC(C)C[C@H](NC(=O)[C@@H]1Cc2ccccc2CN1)C(=O)Nc1ccc(C(C)C)cc1,i,-5.2*,i,i,i,i,i,-12%*,68%*,i,i,
O=C1C([N+](=O)[O-])=C(O)c2cccc3cccc1c23,i,i,i,i,i,x,x,x,x,x,x,
CC(C)c1nc(CNC(=O)C2CCC(=O)N(CCc3cccc(F)c3)C2)cs1 (centres undefined),i,i,i,i,i,x,x,x,x,x,x,
COC(=O)C1=C(N)OC2=C(C(=O)CC(C)(C)C2)C1c1cc2c(cc1Cl)OCO2 (centres undefined),i,-9.3*,i,i,i,x,x,x,x,i,i,TRPC4 spec 2=34%*;TRPC4 spec=i;HEK293 MPD ctr 2-1=i;HEK293 MPD ctr-1=i
Cc1ccc(C(=O)Nc2ccccc2Cl)cc1,i,i,i,i,i,x,x,x,x,x,x,
CCN(CC)C(=O)CSc1nc2ccccc2c(=O)n1-c1cccc(OC)c1,i,-5.9*,i,12*,i,158%*,i,36%*,i,i,73%*,
CN(C)CC(CCCCC(CN(C)C)C(=O)c1ccccc1)C(=O)c1ccccc1 (centres undefined),i,i,i,i,i,x,x,x,x,x,x,
CC(=O)c1ccc(N2CCN(C(=O)CCC(=O)Nc3ccc4nc(N5CCN(C)CC5)cc(C)c4c3)CC2)cc1,i,i,i,13*,i,i,i,16%*,i,i,i,
O=C(O)c1ccc(-c2ccc(/C=c3/sc4nc5ccccc5n4c3=O)o2)cc1Cl,15*,i,58*,32*,i,560%*,i,112%*,i,i,82%*,
CCN(CC)S(=O)(=O)c1ccc(C(=O)NCC2CCCCC2)cc1,i,i,i,i,i,x,x,x,x,x,x,
CN(C)CCCOC(=O)C1c2ccccc2Oc2ccccc21,i,-8.5*,i,i,i,x,x,x,x,63%*,x,TRPC4 spec 2=i;TRPC4 spec=7.3%*;HEK293 MPD ctr 2-1=28%*;HEK293 MPD ctr-1=7.4%*
CCOc1ccc(N2C(=O)CNC2=S)cc1,i,i,i,i,i,x,x,x,x,x,x,
Cc1ccc(-c2nc3ccccn3c2NCc2ccc3c(c2)OCO3)cc1,i,-5.5*,i,i,i,i,i,-19%*,69%*,44%*,i,
CCOC(=O)N1CCN(C(=O)/C(=C/c2ccc(Br)cc2)NC(=O)c2ccc(OC)cc2)CC1,i,i,i,i,i,x,x,x,x,x,x,
CCCCNC(=S)Nc1ccc2nc3n(c(=O)c2c1)CCCCC3,i,i,i,i,i,x,x,x,x,x,x,
CC(OC(=O)CN1C(=O)c2ccccc2C1=O)C(=O)NC1CCCCC1 (centres undefined),i,i,i,i,i,x,x,x,x,x,x,
O=c1c2ccccc2n(CC(O)CN2CCCCC2)c2ccccc12 (centres undefined),i,-5.2*,i,i,i,-104%*,i,-16%*,49%*,i,i,
O=C(Nc1ccc(S(=O)(=O)N2CCCCC2c2cccnc2)cc1)c1c(F)cccc1F (centres undefined),i,-5.1*,i,i,i,i,i,i,i,i,i,

# Compound activity deposited in PubChem BioAssay by Johns Hopkins Ion Channel Center.
